Key:
[1] = Spectroscopic characterization in 0.1 M NaOH; assay type: physicochemical; details: in 0.1M NaOH(aq); for ε: at max absorption; for Φfl: relative to fluorescein
[2] = MTT reduction assay, cellular toxicity; assay type: cell-based
HEK293T (HEK) cells = experiment: Cell permeability by fluorescence microscopy; assay type: cell-based; details: 500 nM, 20 min, 37 °C
Summary of the method: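 HEK293T cells incubated with 500 nM test compound (free acid or acetoxymethyl ester forms) for 20 min at 37 °C, washed once with HBSS, then imaged by widefield fluorescence and DIC microscopy to assess uptake.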

[3] = pH titration of absorbance; assay type: physicochemical; details: for phenolic pKa (transition to the dianion): absorbance at λmax vs pH, 10 mM buffers, 150 mM NaCl, 2 μM dye
Summary of the method: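 Dichlorofluorescein dyes at 2 μM in 10 mM buffered solutions containing 150 mM NaCl, spanning pH 2.4 to 9.8 (intermediate steps 3.1–9.2); absorbance spectra recorded and normalized. Normalized absorbance at λmax plotted against pH and fitted to sigmoidal dose-response curves to obtain pKa; n = 3 independent determinations, error as ± SEM.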

λmax [1] [nm]	λem [1] [nm]	ε [1]	Φfl [1]	uptake into cells / cell permeability (HEK293T (HEK) cells)	pKa of trianion formation (phosphonate, hypsochromic shift) ([3]; quantification of 5 nm hypsochromic shift with increasing pH)	phenolic pKa (transition to the dianion) [3]	Compound	cellular toxicity [2]
502	–	–	–	–	–	–	2’,7’-dichloro-3-carboxyfluorescein [2’,7’-dichloro-3-carboxy-fluorescein, reference compound]	–
498	517	88,000 M^−1cm^−1	0.90	no uptake	7.8	–	2’,7’-dichloro-3-phosphonofluorescein [compound 4]	very low cellular toxicity
509	526	87,000 M^−1cm^−1	0.89	–	–	–	2’,7’-dichloro-3-sulfonofluorescein [sF.Cl, reference compound]	–
488	508	84,000 M^−1cm^−1	0.94	–	–	4.8	2’,7’-difluoro-3-phosphonofluorescein [compound 5]	–
487	508	75,000 M^−1cm^−1	0.99	–	–	6.4	O=c1ccc2c(-c3ccccc3P(=O)(O)O)c3ccc(O)cc3oc-2c1 [compound 6, 3-phosphonofluorescein]	–
491	514	88,000 M^−1cm^−1	0.92	–	–	–	O=C1OC2(c3ccc(O)cc3Oc3cc(O)ccc32)c2ccccc21 [fluorescein, reference compound]	–

Reference: PMC8327618 (Journal of the American Chemical Society, 2021)
